ChEMBL document CHEMBL2163188, “Discovery of piragliatin--first glucokinase activator studied in type 2 diabetic patients” (J Med Chem, 2012)

Target: T1, Hexokinase-4 (Homo sapiens) (UniProt P35557)
T1 sequence (whole entry): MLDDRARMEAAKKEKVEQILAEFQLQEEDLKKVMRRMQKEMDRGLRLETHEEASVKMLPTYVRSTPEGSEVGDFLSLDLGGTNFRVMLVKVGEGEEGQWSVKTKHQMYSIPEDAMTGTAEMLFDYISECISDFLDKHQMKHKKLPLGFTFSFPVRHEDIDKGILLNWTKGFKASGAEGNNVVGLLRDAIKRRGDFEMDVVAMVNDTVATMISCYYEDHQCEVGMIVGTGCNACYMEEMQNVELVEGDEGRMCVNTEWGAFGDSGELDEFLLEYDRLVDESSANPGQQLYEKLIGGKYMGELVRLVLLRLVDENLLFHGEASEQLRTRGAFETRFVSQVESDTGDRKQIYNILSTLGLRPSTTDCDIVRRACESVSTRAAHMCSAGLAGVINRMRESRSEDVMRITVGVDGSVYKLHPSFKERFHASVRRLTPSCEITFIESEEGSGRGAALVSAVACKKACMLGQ
Assay: Activation of human recombinant glucokinase assessed as concentration required for 1.5 fold increase in enzymatic activity
Method in brief: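 Human recombinant GK; activator at fixed concentrations from ∼0.010 to 30 μM, each in duplicate, with glucose held at 5 mM. SC1.5 is the activator concentration giving a 1.5-fold rise in enzymatic activity over untreated GK. Assay CV was about 15%.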

- Activity: 0.065 µM
SMILES: CS(=O)(=O)c1ccc(C(CC2CCCC2)C(=O)Nc2nccs2)cc1[N+](=O)[O-] (racemic)
